# Data reported in ChEMBL document CHEMBL4673407, “Fragment-Based Discovery of Novel Allosteric MEK1 Binders” (ACS Med Chem Lett, 2021).
# How the values were obtained:
# [1] = Octanol-water partition coefficient, log D of the compound at pH 7.4 by shake flask method; type: physicochemical
# [2] = Intrinsic clearance in human liver microsomes; type: ADME, Microsome; conditions: read-out: CLH
# In short: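 Human liver microsomal stability; intrinsic clearance expressed in μL/(min mg).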
# [3] = Intrinsic clearance in rat hepatocytes; type: ADME, cell-based, Hepatocyte
# In short: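 Rat hepatocyte stability; intrinsic clearance expressed in μL/(min 1E6) cells.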
# [4] = molecular target: T1, Dual specificity mitogen-activated protein kinase kinase 1 (Homo sapiens, UniProt Q02750); test: Binding affinity to full length biotinylated 6His/Avi-tagged/Tev-fused human MEK1 expressed in Escherichia coli in absence of AMP-PNP by SPR assay
# [5] = molecular target: T1, Dual specificity mitogen-activated protein kinase kinase 1; test: Binding affinity to full length biotinylated 6His/Avi-tagged/Tev-fused human MEK1 expressed in Escherichia coli in presence of AMP-PNP by SPR assay
# T1 sequence (Q02750 whole entry, the tested form may be a part): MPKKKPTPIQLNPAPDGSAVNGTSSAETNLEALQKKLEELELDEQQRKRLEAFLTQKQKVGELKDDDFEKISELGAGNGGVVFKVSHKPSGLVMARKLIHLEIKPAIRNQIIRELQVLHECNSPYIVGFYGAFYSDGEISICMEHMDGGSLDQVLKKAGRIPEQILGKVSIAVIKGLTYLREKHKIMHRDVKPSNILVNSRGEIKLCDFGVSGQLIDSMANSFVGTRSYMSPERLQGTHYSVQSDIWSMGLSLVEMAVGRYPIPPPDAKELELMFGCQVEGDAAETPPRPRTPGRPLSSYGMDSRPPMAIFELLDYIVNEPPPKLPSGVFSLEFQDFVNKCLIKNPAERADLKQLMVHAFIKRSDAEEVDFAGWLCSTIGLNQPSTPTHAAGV
logD [1],Compound,other results
1.5,O=C(CC1SCCNC1=O)Nc1ccc(OC(F)F)cc1 (stereo not drawn),
0.8,COc1ccc(NC(=O)CC2SCCNC2=O)cc1 (stereo not drawn),microsomal CLint [2]: 8 µL/min/mg; CLH [3]: 34 µL/min
0.1,O=C(CC1SCCNC1=O)Nc1ccc(O)cc1 (stereo not drawn),
1.6,COc1ccc(C2CC(=O)NCCS2)cc1 (stereo not drawn),
1.8,O=C(CC1SCCNC1=O)Nc1ccc(Cl)cc1 (stereo not drawn),Kd [4]: 14 µM; Kd [5]: 7.4 µM
,COc1ccc(N(C)C(=O)CC2SCCNC2=O)cc1 (stereo not drawn),Kd [5]: > 1000 µM
1.1,COc1ccc(NC(=O)CC2SCCNC2=O)cc1F (stereo not drawn),
1.8,CC(=O)Nc1ccc2c(C(F)(F)F)cc(=O)oc2c1,
2,O=c1[nH]ccc2nc(-c3ccccc3)cn12,
1.3,CCOc1ccc(NC(=O)CC2SCCNC2=O)cc1 (stereo not drawn),
2.3,O=C(CC1SCCNC1=O)Nc1ccc(Cl)c(Cl)c1 (stereo not drawn),Kd [4]: 87 µM; Kd [5]: 65 µM
1.2,O=C(CC1SCCNC1=O)Nc1ccc(F)cc1 (stereo not drawn),
0.9,O=C(CC1SCCNC1=O)Nc1ccc2c(c1)OCO2 (stereo not drawn),
0.8,O=C(CC1SCCNC1=O)Nc1ccccc1 (stereo not drawn),
2.9,CCN(C)c1cc(-c2ccccc2O)nc2nccn12,
0.8,COc1ccccc1NC(=O)CC1SCCNC1=O (stereo not drawn),
,O=C(CC1SCCNC1=O)Nc1ccc(OC(F)(F)F)cc1 (stereo not drawn),Kd [5]: > 1000 µM
1.4,COc1ccc(-c2cccc(=O)[nH]2)cc1,
1,COc1cccc(NC(=O)CC2SCCNC2=O)c1 (stereo not drawn),

Compound,logD [1],other results
O=C(c1cccnc1)c1cc2ccccc2[nH]1,2.3,Kd [4]: 59 µM; Kd [5]: 65 µM
